The list is not random: actives were taken first. Their share in the collection is about 3.5%.
RGS4 inh: RGS4 inhibitors, primary screen, cell-based, HEK293 M3R inducible RGS4, calcium flux; Regulator of G-protein signaling 4 (Homo sapiens), P49798; Fluo-4 calcium flux; stronger effect = higher value; triggered by carbachol at its EC20; B-score at 10 µM; actives 0.45% (n = 310,000); AID 463165, 2010;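 active = B-score, a plate-corrected calcium signal, over three deviations above library mean, with baseline fluorescence within five deviations of library mean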;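 also: RGS4 expression induced by doxycycline in cells with stable M3 receptor; B-score is computed from the integrated fluorescence ratio over baseline after carbachol; higher B-score means a larger calcium signal and so more RGS4 inhibition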
Target sequence (P49798 whole entry, looked up): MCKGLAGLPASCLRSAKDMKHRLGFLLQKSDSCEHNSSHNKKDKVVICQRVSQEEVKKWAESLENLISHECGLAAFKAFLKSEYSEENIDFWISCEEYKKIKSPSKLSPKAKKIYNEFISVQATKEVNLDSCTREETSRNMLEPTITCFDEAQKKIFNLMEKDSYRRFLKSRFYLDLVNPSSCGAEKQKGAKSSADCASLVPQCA
RGS4 act: RGS4 potentiators or activators, primary screen, cell-based, HEK293 M3R inducible RGS4, calcium flux. carbachol calcium flux Fluo4; stronger effect = lower value. B-score at 10 µM. actives 0.92% (n = 310,000);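 active = B-score of the integrated calcium signal more than 4 SD below the library mean, with starting fluorescence not abnormally high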;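 also: negative B-score means reduced calcium response which marks RGS4 activation or potentiation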
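System: HEK293 FlpIn-TREx cells, stable M3R, doxycycline-inducible RGS4. Timing: overnight RGS4 induction, 30 min dye load 37 °C, 20 min compound RT. Also added: carbachol, ECmax concentration. Measured by: Fluo4 fluorescence kinetic imaging of calcium. Evaluation: integrated calcium ratio converted to B score.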
MrgX1 antagonist: antagonists of human MrgX1 receptor, primary screen, HEK293 cells, Fluo-4 calcium flux | BAM8-22 antagonism; stronger effect = lower value | actives 1.3% (n = 310,000) | AID 588676, 2011 | Mas-related G-protein coupled receptor member X1 (Homo sapiens), Q96LB2 | B-score at 10 µM;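 active = calcium-response B-score plate-corrected more than 3 library SD below zero, starting fluorescence within 5 deviations, no agonist response on first addition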;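 also: peak minus trough fluorescence over baseline after final BAM8-22 challenge near maximal dose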
Target sequence (Q96LB2 whole entry, looked up): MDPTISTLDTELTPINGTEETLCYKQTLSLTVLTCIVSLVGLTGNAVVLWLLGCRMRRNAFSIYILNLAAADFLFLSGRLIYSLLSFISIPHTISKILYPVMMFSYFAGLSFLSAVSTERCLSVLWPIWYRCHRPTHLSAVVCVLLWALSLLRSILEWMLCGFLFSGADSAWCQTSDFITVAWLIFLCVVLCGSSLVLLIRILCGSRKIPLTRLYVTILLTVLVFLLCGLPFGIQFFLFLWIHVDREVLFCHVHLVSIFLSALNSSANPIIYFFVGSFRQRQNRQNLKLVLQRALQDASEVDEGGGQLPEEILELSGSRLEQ
MrgX1 ag: agonists of human MrgX1 receptor, primary screen, HEK293 cells, Fluo-4 calcium flux; Fluo-4 calcium fluorescence, agonist mode; stronger effect = higher value; B-score at 10 µM; actives 0.44% (n = 310,000);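 active = calcium response B-score plate-corrected fluorescence ratio at least 3 library SD, with starting fluorescence B-score inside 5 SD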
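Material: MrgX1-expressing HEK293 cells / Dosing: compound as first of three additions / Incubation: overnight seeding, then 1 h dark dye loading / Signal: Fluo-4 NW calcium fluorescence / Evaluation: B-scored fluorescence response ratio / Benchmarks: positive and negative control wells on each plate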
MrgX1 PAM: positive allosteric modulators of MrgX1, primary screen, HEK293 cells, Fluo-4 calcium flux; Mas-related G-protein coupled receptor member X1 (Homo sapiens), Q96LB2; FDSS; stronger effect = higher value; B-score at 10 µM; actives 0.63% (n = 310,000); AID 588675, 2011;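 active = plate-corrected calcium response at least 3 library SD above typical, normal starting fluorescence, not activating the receptor alone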;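 also: compound read alongside a low EC10 to EC30 dose of BAM8-22 agonist; peak minus trough fluorescence over baseline measured at the second addition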
MrgX1 allo conf: MrgX1 positive allosteric modulators, duplicate retest, confirmation, HEK293 cells, Fluo-4 calcium flux; shares compounds with MrgX1 PAM; Fluo-4 calcium fluorescence, FDSS; activation (ratio percentage), % at 10 µM; actives 13% (n = 1,200); AID 602413, 2012;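 active = ratio at least 3 SD above the weak peptide control, stable starting fluorescence, no direct agonism earlier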;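 also: compound followed by low BAM8-22 agonist challenge near EC20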
HEK293 Ca flux: nonspecific calcium signal in parental HEK293, confirmation, counter-screen for MrgX1 antagonist project, parental HEK293 cells, Fluo-4 calcium flux; shares compounds with MrgX1 antagonist; Fluo-4 calcium fluorescence, FDSS; fluorescence ratio F(max-min)/F0 at 10 µM; actives 2% (n = 4,000); AID 624111, 2012;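 active = duplicate-averaged calcium fluorescence ratio at least three times the standard deviation of buffer wells, a nonspecific response in parental cells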
HEK293 Ca counter: calcium response in parental HEK293 cells, primary screen, counter-screen for MrgX1 allosteric activator project, cell-based, Fluo-4 calcium flux, duplicate; shares compounds with MrgX1 antagonist; fluorescence ratio F(max-min)/F0 at 10 µM; Fluo-4 fluorescence ratio; stronger effect = higher value; actives 0.4% (n = 4,000); AID 624114, 2012;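 active = calcium fluorescence ratio, averaged over duplicates, at least 3 SD of the buffer-well ratio, meaning a nonspecific response in receptor-free cells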;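 also: untransfected parental HEK293 lacking MrgX1 used as counterscreen for MrgX1 allosteric activators; fluorescence change taken during the second addition on a kinetic imager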
HEK293 Ca cntr2: calcium response in parental HEK293 cells, primary screen, counter-screen for MrgX1 agonist project, cell-based, Fluo-4 calcium flux, duplicate, agonist mode | shares compounds with MrgX1 antagonist | Fluo-4 calcium fluorescence (FDSS); stronger effect = higher value | fluorescence ratio F(max-min)/F0 at 10 µM | actives 8.7% (n = 4,000) | AID 624115, 2012;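 active = calcium fluorescence ratio at least three times the spread of buffer wells, meaning a non-specific response in parental cells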
* hit, by the source's call; i = inactive; . = no result shown.

SMILES	RGS4 inh	RGS4 act	MrgX1 antagonist	MrgX1 ag	MrgX1 PAM	MrgX1 allo conf	HEK293 Ca flux	HEK293 Ca counter	HEK293 Ca cntr2
Cc1ccn2c(Nc3ccccc3C)c(-c3ccccn3)nc2c1	i	i	i	i	9.14*	i	i	i	i
COc1ccc(N/C(C)=C/C(=S)Nc2ccccc2)cc1	i	i	i	i	26.6*	i	i	i	i
COc1cc(OC)cc(C(=O)N2CCN(c3ccc(N4CCOCC4)nn3)CC2)c1	i	i	i	i	i	.	.	.	.
O=C(O)C1CCCN(S(=O)(=O)c2ccc(Br)s2)C1 (stereo not given)	i	i	i	i	6.6*	i	i	i	i
COc1ccc(C2=CC(c3ccc(F)cc3)n3nnnc3N2)cc1 (stereo not given)	i	i	i	i	7.03*	i	i	i	i
O=C(Nc1ccccn1)c1csc2c1CCCC2	i	i	i	i	8.59*	i	i	i	i
COc1ccc(Nc2cc(C)c3ccccc3n2)cc1	i	i	i	i	15.6*	17.9%*	i	i	i
C=CCN1C(=O)C(C)(C)N(C(=O)c2cccc([N+](=O)[O-])c2)c2ccccc21	i	i	i	i	i	.	.	.	.
Cc1c(C(=O)c2ccccc2)oc2ccc3ccccc3c12	i	i	i	i	12.6*	i	i	48.1*	i
Clc1cccc2c1Sc1ccccc1CC2N1CCNCC1 (stereo not given)	i	i	i	i	13.5*	i	i	i	i
Cc1ccc(C)c(S(=O)(=O)N2CCCCC2CCNC(=O)C(=O)NCc2ccco2)c1 (stereo not given)	i	i	i	i	i	.	.	.	.
COc1cc(NC(=O)c2ccco2)c(C(=O)OCC(=O)c2c[nH]c3ccccc23)cc1OC	i	i	i	i	i	.	.	.	.
CC1(C)Cc2cccc(Oc3ccc(S(=O)(=O)N4CCCCC4)cn3)c2O1	i	i	i	i	11.3*	i	i	i	i
Cc1c(OC(C)C(=O)NCCCN2CCOCC2)ccc2c3c(c(=O)oc12)CCCC3 (stereo not given)	i	i	i	i	6.9*	i	i	i	i
COc1ccc(/C=N/Nc2snc(SC)c2C#N)cc1OC	i	i	i	i	i	.	.	.	.
O=C(CSCC(=O)N1CCCCC1)Nc1nc(-c2cccs2)cs1	i	i	i	i	i	.	.	.	.
CN(C)S(=O)(=O)c1cccc(NC(=O)c2c[nH]c3ccccc23)c1	i	i	i	i	9.87*	i	i	i	i
Cc1nc(N2CCOCC2)nc(OCCN(C)C)c1[N+](=O)[O-]	i	i	i	i	i	.	.	.	.
Cc1ccc(-n2c(COc3ccccc3)n[nH]c2=S)cc1	i	i	i	i	7.96*	i	i	i	i
O=C(Oc1ccnc2cc(Cl)ccc12)N1CCCCCC1	i	i	i	i	15.2*	i	i	i	i
COc1ccc(Cl)cc1N1C(=NC(=O)C2CCCO2)SC2CS(=O)(=O)CC21 (stereo not given)	i	i	i	i	i	.	.	.	.
CCCn1c(C(=O)OC)cc2c1ccn2-c1ccc(F)cc1	i	i	i	i	i	.	.	.	.
CC(C)N(C(C)C)S(=O)(=O)c1ccc(Cl)nc1	i	i	i	i	7.69*	i	i	i	i
COC(=O)C1=C(O)/C(=C/c2cccc(OC)c2O)N=C1C	i	i	i	i	i	.	.	.	.
Cc1csc(NC(=O)c2cncc(Br)c2)n1	i	i	i	i	15.1*	i	i	i	i
SMILES	RGS4 inh	RGS4 act	MrgX1 antagonist	MrgX1 ag	MrgX1 PAM	MrgX1 allo conf	HEK293 Ca flux	HEK293 Ca counter	HEK293 Ca cntr2
COC(=O)Cc1[nH]n(-c2nc3ccccc3s2)c(=O)c1C(C)=Nc1ccc(Cl)cc1	i	i	i	i	12.4*	i	i	i	i
COc1ccc(NC(=O)c2nc[nH]c2C(=O)N2CCC(C)CC2)cc1	i	i	i	i	8.16*	i	i	i	i
CCN1CC(CN(C)Cc2cn(-c3ccc(C)cc3)nc2-c2cccc(C)c2)CC1=O (stereo not given)	i	i	i	i	i	.	.	.	.
c1ccc(-c2nnsc2-c2ccccc2)cc1	i	i	i	i	i	.	.	.	.
c1ccc(Nc2nc(-c3ccccn3)cs2)cc1	i	i	i	i	i	.	.	.	.
CCCOc1ccccc1C1CC(=O)NC(C)=C1C(=O)OCC(C)C (stereo not given)	i	i	i	i	i	.	.	.	.
CC(NC(=O)Nc1ccccc1O)(C(F)(F)F)C(F)(F)F	i	i	i	i	9.8*	i	i	i	i
Cc1n[nH]c(C)c1Cc1c(F)cccc1Cl	i	i	i	i	24.6*	15.9%*	i	i	i
COc1cc(C=C2C(=O)c3ccccc3C2=O)ccc1O	i	i	i	i	i	.	.	.	.
O=C(Nc1ccccc1)c1ccc[nH]1	i	i	i	i	i	.	.	.	.
Cc1ccc(CN2CCSc3ccc(C(=O)NC4CCCC4)cc32)cc1	i	i	i	i	9.37*	i	i	i	i
O=C(Cc1ccccc1)Nc1ccc(NC(=O)c2ccco2)cc1Cl	i	i	i	i	i	.	.	.	.
COc1cc(SC)ccc1C(=O)NCc1ccc(C)cc1	i	i	i	i	6.53*	i	i	i	i
